In paper PMC6970618 (Bioorganic & medicinal chemistry letters, 2018):
“Also recorded” adds a separate entry of the source. Read-outs that look alike come from different tables or passages of the source.

Tests used:
T. cruzi amastigotes = test: Intracellular T. cruzi amastigote assay in Vero cells; type: cell-based, Trypanosoma cruzi; conditions: for EC50: Trypanosoma cruzi, Vero; for Tc pEC50: T. cruzi amastigote cultures in Vero cells, mean of three or more EC50 determinations ± standard deviation
In short: (§1)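 Intracellular T. cruzi amastigotes cultured in Vero host cells, with the host Vero cells read in parallel. pEC50 is the mean of independent EC50 determinations: three or more ± standard deviation, or for some compounds two ± range.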

TcCYP51 = TcCYP51 (Trypanosoma cruzi, UniProt Q7Z1V1); test: TcCYP51 counter-screen; type: biochemical, T. cruzi; conditions: for TcCYP51 inhibition: result in words
Sequence of TcCYP51 (Q7Z1V1 whole entry): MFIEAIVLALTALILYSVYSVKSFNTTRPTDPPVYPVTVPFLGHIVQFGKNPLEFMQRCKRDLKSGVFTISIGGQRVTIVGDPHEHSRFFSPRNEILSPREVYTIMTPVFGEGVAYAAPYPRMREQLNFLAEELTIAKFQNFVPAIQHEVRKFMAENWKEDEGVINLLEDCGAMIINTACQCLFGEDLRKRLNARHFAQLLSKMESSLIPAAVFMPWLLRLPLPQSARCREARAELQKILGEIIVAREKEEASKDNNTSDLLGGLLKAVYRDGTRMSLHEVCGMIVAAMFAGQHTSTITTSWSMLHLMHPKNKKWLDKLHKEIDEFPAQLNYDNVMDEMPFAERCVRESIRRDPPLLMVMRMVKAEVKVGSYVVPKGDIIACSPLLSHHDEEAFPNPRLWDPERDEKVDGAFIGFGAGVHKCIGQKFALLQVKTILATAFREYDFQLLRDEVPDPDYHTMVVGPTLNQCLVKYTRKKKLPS

Vero cells = test: Host Vero cell toxicity counter-read of the amastigote assay; type: cell-based
In short: as §1

T. cruzi = T. cruzi cytostatic/cytocidal assay; type: cell-based, Trypanosoma cruzi; conditions: cytocidal versus cytostatic behaviour
[1] = Intrinsic clearance in mouse liver microsomes; type: in vitro ADME; conditions: result in words
[2] = host Vero cells, mean of three or more EC50 determinations ± standard deviation

| TcCYP51 inhibition (TcCYP51) | SMILES | EC50 (T. cruzi amastigotes; read-out: Tc pEC50 (converted)) [nM] | Cytocidal (T. cruzi) | further results |
| --- | --- | --- | --- | --- |
| – | Cc1cc(N(C)C)nc(NC2CCN(C(=O)Cc3ccc(F)cc3F)CC2)n1 [Compound 6e] | 3160 | – | – |
| did not inhibit TcCYP51 | Cc1cc(N(C)C)nc(NCc2ccccc2)n1 [Compound 6a] | 3160 | cytocidal | Tc pEC50 (T. cruzi amastigotes): 5.5 ± 0.3; Vero pEC50 (Vero cells; [2]): < 4.3 |
| did not inhibit TcCYP51 | COc1cc(Nc2nc(C)cc(N(C)C)n2)ccc1F [Compound 4d] | – | cytocidal | Tc pEC50 (T. cruzi amastigotes): 6.4 ± 0.3; Vero pEC50 (Vero cells; [2]): 4.5 ± 0.1 |
| – | Cc1cc(N(C)C)nc(Nc2ccc(C(=O)N3CCCCC3)cc2)n1 [Compound 5a] | 2000 | – | toxicity against the host cells (Vero cells; at the top concentration tested (50 μM)): no toxicity |
| – | COc1cc(Nc2cc(C)nc(NCc3ccccc3)n2)ccc1F [Compound 17c] | 79.4 | cytostatic behavior; also recorded: no longer cytocidal | – |
| no activity versus TcCYP51 | COc1cc(OC)cc(C(=O)N[C@H]2CC[C@H](Nc3nc(C)cc(N(C)C)n3)CC2)c1 [Compound 8b] | – | cytocidal | – |
| – | COc1cc(Nc2nc(C)cc(N3CCCC3)n2)ccc1F [Compound 13b] | 316 | – | – |
| – | COc1cc(Nc2nc(C(=O)N3CCCC3)cc(N(C)C)n2)ccc1F [Compound 18e] | 31600 | – | – |
| – | COc1cc(Nc2nc(C(C)C)cc(N(C)C)n2)ccc1F [Compound 18c] | 2000 | – | – |
| – | COc1cc(OC)cc(C(=O)Nc2ccc(Nc3nc(C)cc(N(C)C)n3)cc2)c1 [Compound 1] | – | cytocidal behavior | EC50 (TcCYP51): > 10000 nM; EC50 (T. cruzi amastigotes; read-out: pEC50 against T. cruzi parasites (converted)): 126 nM; Vero pEC50 (Vero cells; Table 2: host Vero cells, mean of two EC50 determinations ± range (1, 4b: ± standard deviation from > 2 determinations)): 5.2 ± 0.3; stability in mouse liver microsomes (MLM) [1]: stable |
